Reference: ChEMBL document CHEMBL4665832, “Benzylidene thiazolidinediones: Synthesis, in vitro investigations of antiproliferative mechanisms and in vivo efficacy determination in combination with Imatinib” (Bioorg Med Chem Lett, 2020)
The source made the active and inactive calls. The calls are words filed in the database; no cut-off is given here.

What was measured:
A549 = experiment: Antiproliferative activity against human A549 cells assessed as cell growth inhibition; format: functional
Method in brief: (§1)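 Cell lines screened for growth inhibition and GI₅₀ derived. Each value is the mean of 3 independent experiments.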

[1] = Cytotoxicity against hepatocytes (unknown origin) assessed as cell growth by MTT assay relative to control; format: cell-based, Hepatocyte; design: concentration or dose not given beside the values
NCI-H226 = experiment: Antiproliferative activity against human NCI-H226 cells assessed as cell growth inhibition; format: functional; method in brief: as §1
PC-3 = experiment: Antiproliferative activity against human PC-3 cells assessed as cell growth inhibition; format: functional; method in brief: as §1
K562 [2] = experiment: Cell cycle arrest in human K562 cells assessed as increase in cells accumulation at G0/G1 phase at 5 to 20 uM measured by flow cytometry analysis; format: functional, cell-based; details: dose microM 5-20, time hrs 24-72, TDE = time-dependent effect
Method in brief: (§2)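 K562 cells exposed to 5, 10 or 20 µM and sampled at 24, 48 and 72 h. Phase distribution (G0/G1, S, G2/M) measured by flow cytometry. Untreated and DMSO vehicle controls. SEM of n = 3. Two-tailed t-test, P < 0.05.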

MCF7 = experiment: Antiproliferative activity against human MCF7 cells assessed as cell growth inhibition; format: functional; method in brief: as §1
K562 [3] = experiment: Anticancer activity against human K562 cells assessed as cell growth inhibition at 1 uM by MTT assay relative to control; format: functional; details: read-out: GI
Method in brief: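 K562 cells given imatinib 1 µM or test compound 1 µM alone, or imatinib 1 µM plus test compound 1 µM. Proliferation read by MTT assay and expressed as % inhibition.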

K562 [4] = experiment: Cell cycle arrest in human K562 cells assessed as accumulation at G2/M phase at 5 uM measured after 24 hrs by flow cytometry analysis; format: functional, cell-based
Method in brief: (§3)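 K562 cells exposed to 5 µM for 24 h, then cell-cycle phase distribution measured by flow cytometry. Untreated cells served as negative control and DMSO as vehicle control. SEM of n = 3. Two-tailed Student's t-test, P < 0.05.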

[5] = Acute toxicity in po dosed mouse assessed as mortality; format: organism-based; details: in vivo
Method in brief: (§4)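 Healthy mice were given oral doses that increased over the study period. Each higher dose was given only if the previous dose was well tolerated. All animals were monitored for body weight loss, behavioural changes and mortality to set the maximum tolerated dose.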

HOP-62 = experiment: Antiproliferative activity against human HOP-62 cells assessed as cell growth inhibition; format: functional; method in brief: as §1
K562 [6] = experiment: Downregulation of PCNA expression in human K562 cells at 20 uM measured after 72 hrs by Western blot analysis; format: functional, cell-based
Method in brief: (§5)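 K562 cells treated at 10 or 20 µM for 24, 48 or 72 h. PCNA and cyclin D1 detected by Western blot, bands quantified and normalised to actin. Means of three separate experiments, SD, P < 0.05.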

K562 [7] = experiment: Cell cycle arrest in human K562 cells assessed as accumulation at G0/G1 phase at 5 uM measured after 24 hrs by flow cytometry analysis; format: functional, cell-based; method in brief: as §3
MOLT-4 = experiment: Antiproliferative activity against human MOLT-4 cells assessed as cell growth inhibition; format: functional; method in brief: as §1
[8] = Antiproliferative activity against human GURAV cells assessed as cell growth inhibition; format: functional; method in brief: as §1
K562 [9] = experiment: Downregulation of cyclin-D1 expression in human K562 cells at 10 to 20 uM measured after 48 to 72 hrs by Western blot analysis; format: functional, cell-based; details: dose microM 10-20, time hrs 48-72; method in brief: as §5
K562 [10] = experiment: Downregulation of PCNA expression in human K562 cells at 10 to 20 uM measured after 24 hrs by Western blot analysis; format: functional, cell-based; details: dose microM 10-20, time 24.0 hrs; method in brief: as §5
HL-60 = experiment: Antiproliferative activity against human HL-60 cells assessed as cell growth inhibition; format: functional; method in brief: as §1
K562 [11] = experiment: Cell cycle arrest in human K562 cells assessed as increase in cells accumulation at G0/G1 phase measured after 24 to 72 hrs by flow cytometry analysis; format: functional, cell-based; details: dose microM 5-20, time hrs 24-72; method in brief: as §2
KB = experiment: Antiproliferative activity against human KB cells assessed as cell growth inhibition; format: functional; method in brief: as §1
K562 [12] = experiment: Downregulation of cyclin-D1 expression in human K562 cells at 10 to 20 uM measured after 24 hrs by Western blot analysis; format: functional, cell-based; details: dose microM 10-20, time 24.0 hrs; method in brief: as §5
U-937 = experiment: Antiproliferative activity against human U-937 cells assessed as cell growth inhibition; format: functional; method in brief: as §1
[13] = Acute toxicity in po dosed mouse assessed as body weight loss; format: organism-based; details: in vivo; method in brief: as §4
[14] = Acute toxicity in po dosed mouse assessed as maximum tolerated dose; format: organism-based; details: in vivo; method in brief: as §4
K562 [15] = experiment: Potentiation of imatinib-induced anticancer activity against human K562 cells assessed as cell growth inhibition at 1 uM by MTT assay (reference value: 71%); format: functional; details: read-out: GI
K562 [16] = experiment: Antiproliferative activity against human K562 cells assessed as cell growth inhibition; format: functional; method in brief: as §1
K562 [17] = experiment: Cell cycle arrest in human K562 cells assessed as decrease in cells accumulation at G2/M phase measured after 24 to 72 hrs by flow cytometry analysis; format: functional, cell-based; details: dose microM 5-20, time hrs 24-72; method in brief: as §2
K562 [18] = experiment: Potentiation of imatinib-induced antitumor activity against human K562 cells xenografted in mouse assessed as reduction in tumor volume at 100 mg/kg, ip administered for 30 days co-treated with imatinib at 100 mg/kg and measured every day for 30 days; format: functional, organism-based; details: time 30.0 day
Method in brief: (§6)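 Mice implanted subcutaneously in the right rear flank with 6 × 10⁶ K562 cells/100 μl in 50% matrigel. Dosed intraperitoneally: compound alone 200 mg/kg, or compound 100 mg/kg plus imatinib 100 mg/kg; controls were imatinib 100 mg/kg and saline. Tumour volume tracked over time, n = 6. Dunnett's test against control.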

K562 [19] = experiment: Cell cycle arrest in human K562 cells assessed as decrease in cells accumulation at G2/M phase at 5 to 20 uM measured by flow cytometry analysis; format: functional, cell-based; details: dose microM 5-20, time hrs 24-72, TDE = time-dependent effect; method in brief: as §2
K562 [20] = experiment: Antitumor activity against human K562 cells xenografted in mouse assessed as reduction in tumor volume at 200 mg/kg, ip administered for 30 days and measured every day for 30 days; format: functional, organism-based; details: time 30.0 day; method in brief: as §6
Jurkat = experiment: Antiproliferative activity against human Jurkat cells assessed as cell growth inhibition; format: functional; method in brief: as §1
K562 [21] = experiment: Cell cycle arrest in human K562 cells assessed as accumulation at S phase at 5 uM measured after 24 hrs by flow cytometry analysis; format: functional, cell-based; method in brief: as §3
K562 [22] = experiment: Cell cycle arrest in human K562 cells assessed as decrease in cells accumulation at S phase measured after 24 to 72 hrs by flow cytometry analysis; format: functional, cell-based; details: dose microM 5-20, time hrs 24-72; method in brief: as §2
K562 [23] = experiment: Downregulation of PCNA expression in human K562 cells at 10 to 20 uM measured after 48 hrs by Western blot analysis; format: functional, cell-based; details: dose microM 10-20, time 48.0 hrs; method in brief: as §5
K562 [24] = experiment: Cell cycle arrest in human K562 cells assessed as decrease in cells accumulation at S phase at 5 to 20 uM measured by flow cytometry analysis; format: functional, cell-based; details: dose microM 5-20, time hrs 24-72, TDE = time-dependent effect; method in brief: as §2
DU-145 = experiment: Antiproliferative activity against human DU-145 cells assessed as cell growth inhibition; format: functional; method in brief: as §1
MDA-MB-435 = experiment: Antiproliferative activity against human MDA-MB-435 cells assessed as cell growth inhibition; format: functional; method in brief: as §1
K562 [25] = experiment: Induction of apoptosis in human K562 cells assessed as increase in cleaved PARP1 expression at 5 to 20 uM measured after 72 hrs by Western blot analysis; format: functional, cell-based; details: dose microM 5-20, time 72.0 hrs
Method in brief: (§7)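 K562 cells treated 72 h at 5, 10 or 20 µM alongside DMSO vehicle control. Cleaved PARP1 and caspase 3 detected by Western blot and normalised to actin. Means of at least two experiments, SD.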

K562 [26] = experiment: Downregulation of PCNA expression in human K562 cells at 10 to 20 uM measured after 48 to 72 hrs by Western blot analysis; format: functional, cell-based; details: dose microM 10-20, time hrs 48-72; method in brief: as §5
K562 [27] = experiment: Induction of apoptosis in human K562 cells assessed as increase in activated caspase-3 expression at 5 to 20 uM measured after 72 hrs by Western blot analysis; format: functional, cell-based; details: dose microM 5-20, time 72.0 hrs; method in brief: as §7

SMILES	GI50 (A549) [µM]	GI50 (NCI-H226) [µM]	GI50 (MOLT-4) [µM]	GI50 (HL-60) [µM]	GI50 (U-937) [µM]	GI50 (Jurkat) [µM]	viability [1] [%]	GI50 (PC-3) [µM]	GI50 (MCF7) [µM]	inhibition of growth at 1 µM (K562 [3]) [%]	GI50 (HOP-62) [µM]	GI50 [8] [µM]	GI50 (KB) [µM]	GI50 (K562 [16]) [µM]	further results
O=C(COc1ccc(/C=C2\SC(=O)NC2=O)cc1)Nc1ccc(F)cc1F	–	–	40.3	47.8	35.6	34.6	> 70	> 100	65.8	62	> 100	61.4	> 100	0.9	Activity (K562 [2]): Tde; Activity (K562 [4]): Active; Activity [5]: Non-Toxic; inhibition (K562 [6]): Active; Activity (K562 [7]): Active; inhibition (K562 [9]): Active; inhibition (K562 [10]): inactive; Activity (K562 [11]): Dose-dependent effect; inhibition (K562 [12]): inactive; Activity [13]: Non-Toxic; MTD [14]: 2000 mg/kg; inhibition of growth at 1 µM (K562 [15]): 79%; Activity (K562 [17]): Dose-dependent effect; Activity (K562 [18]): Active; Activity (K562 [19]): Tde; Activity (K562 [20]): Active; Activity (K562 [21]): Active; Activity (K562 [22]): Dose-dependent effect; inhibition (K562 [23]): inactive; Activity (K562 [24]): Tde
O=C(COc1ccc(/C=C2\SC(=O)NC2=O)cc1)Nc1c(Cl)cccc1Cl	–	–	> 100	97.6	60	21.9	> 70	> 100	61.7	–	> 100	56.8	> 100	6.7	–
Cc1ccc(NC(=O)c2ccc(CN3CCN(C)CC3)cc2)cc1Nc1nccc(-c2cccnc2)n1 [IMATINIB]	–	–	–	–	–	–	–	–	–	71	–	–	–	–	–
O=C1NC(=O)/C(=C/c2ccc(OCC(=O)N3c4ccccc4Sc4ccccc43)cc2)S1	> 100	82.1	–	–	–	–	> 70	–	–	–	–	–	–	–	–
O=C(COc1ccc(/C=C2\SC(=O)NC2=O)cc1)Nc1ccc(Cl)cc1C(F)(F)F	–	–	32.5	56.7	67.5	28.9	> 70	> 100	49.7	65	> 100	86.8	> 100	0.23	Activity (K562 [2]): Tde; Activity (K562 [4]): Active; Activity [5]: Non-Toxic; Activity (K562 [7]): Active; Activity (K562 [25]): Dose-dependent effect; inhibition (K562 [10]): inactive; Activity (K562 [11]): Dose-dependent effect; inhibition (K562 [12]): inactive; Activity [13]: Non-Toxic; MTD [14]: 2000 mg/kg; inhibition (K562 [26]): Active; inhibition of growth at 1 µM (K562 [15]): 82%; Activity (K562 [17]): Dose-dependent effect; Activity (K562 [18]): Active; Activity (K562 [19]): Tde; Activity (K562 [20]): Active; Activity (K562 [21]): Active; Activity (K562 [22]): Dose-dependent effect; Activity (K562 [27]): Dose-dependent effect; Activity (K562 [24]): Tde

Now from value to compound, other results behind:

GI50 (A549) [µM]	GI50 (NCI-H226) [µM]	GI50 (MOLT-4) [µM]	GI50 (HL-60) [µM]	GI50 (U-937) [µM]	GI50 (Jurkat) [µM]	SMILES	viability [1] [%]	GI50 (PC-3) [µM]	GI50 (MCF7) [µM]	inhibition of growth at 1 µM (K562 [3]) [%]	GI50 (HOP-62) [µM]	GI50 [8] [µM]	GI50 (KB) [µM]	GI50 (K562 [16]) [µM]	further results
88.7	57.8	–	–	–	–	Cc1cnc(NC(=O)COc2ccc(/C=C3\SC(=O)NC3=O)cc2)s1	> 70	–	–	–	–	–	–	–	–
–	–	53.5	61.1	63.9	59.9	O=C(COc1ccc(/C=C2\SC(=O)NC2=O)cc1)Nc1ccc(F)cc1	> 70	> 100	54.6	–	68	56.8	> 100	9.6	–
–	–	47.3	73.3	49.1	26.5	O=C(COc1ccc(/C=C2\SC(=O)NC2=O)cc1)Nc1cccc(C(F)(F)F)c1	> 70	–	–	–	–	–	–	–	GI50 (DU-145): 59.2 µM; GI50 (MDA-MB-435): > 100 µM
46.9	26.5	–	–	–	–	O=C(COc1ccc(/C=C2\SC(=O)NC2=O)cc1)Nc1nc2ccccc2s1	> 70	–	–	–	–	–	–	–	–
